For test [1], the target named is Estrogen receptor (Homo sapiens, UniProt Q92731+P03372). The experiment in a line: Binding affinity for estrogen receptor. Type of test: protein assay.
In test [2] the test system is MCF7. The experiment in a line: Antiproliferative activity against Human MCF-7 Breast cancer cell line in vitro. Type of test: functional, cell-based. Summed up: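 MCF-7 cells grown in Eagle's MEM with 10% fetal calf serum and 1% nonessential amino acids, 5% CO2. Seeded at 1.5×10^4 per well, 24 h at 37 °C, then dosed from ethanol stocks over 1 nM-100 μM (vehicle 1% v/v) for 72 h. MTT at 1 mg/mL final, 2 h in the dark, DMSO solubilization, A570. Viability relative to vehicle control; IC50 from triplicate means.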

In test [1], `CC/C(=C(\Cc1ccccc1)c1ccc(OCN(C)C)cc1)c1ccccc1` displayed a Ki of 0.503 µM. In addition, the midpoint of inhibition in test [2], the IC50, lay at 21.7 µM.

The Ki is the dissociation constant of the complex between target and ligand, obtained from inhibition or displacement. The low end stands for higher affinity, the high end for lower affinity. Broadly, the IC50 is the concentration needed to halve the response being measured. Lower therefore signals inhibition by little substance.

Source of the values: ChEMBL document CHEMBL1134385, “Flexible estrogen receptor modulators: design, synthesis, and antagonistic effects in human MCF-7 breast cancer cells” (J Med Chem, 2001).
